Assay outcomes from PubChem BioAssay.
Many of the other results were omitted from the sample, so hits are more common in it than they were.
L major viab: Leishmania major promastigote growth inhibition. actives 9% (n = 200,000). AID 1063. inhibition, % at 10 µM. Leishmania major promastigotes, resazurin fluorescence viability;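 further: promastigotes grown with compound for 44 hours at 28 °C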
Redox H2O2 prof: compounds producing H2O2 with reducing agent – biochemical, NIH compound library profiling, artefact control for MLSCN library redox annotation, primary screen; actives 0.03% (n = 200,000); AID 878; activation, % at 10 µM; DTT-dependent redox cycling H2O2, phenol red/HRP absorbance; 100% = 100 µM peroxide control, 0% = buffer;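 active means activation of at least 50% relative to the plate's high and low controls in the primary single-dose screen; inactive means activation below 50%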;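 further: compound incubated with DTT at 0.8 mM final as the reducing agent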
G6PDH counter: inhibits Leuconostoc G6PDH, flagging false hits in G6PDH-based assays; Purified L. mesenteroides G6PDH, diaphorase/resazurin coupled fluorescence, 45 min; inhibition, % at 5 µM; actives 0.12% (n = 200,000)
Diaphorase act: counter-screen for diaphorase-based assays: diaphorase activators and chemical reducers; Diaphorase/resazurin coupled assay, resorufin fluorescence, 16 min; hits give high values; 1 = vehicle wells, 0 = NADH-free wells; activation factor at 20 µM; actives 0.005% (n = 190,000);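 active means diaphorase activity raised at least twofold by the compound at 20 µM; inactive means activation factor below 2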
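Material: purified diaphorase enzyme from Clostridium kluyveri / Medium: HEPES pH 7.4 buffer with MgCl2 and Tween 20 / Schedule: enzyme reaction of 16 min at room temperature / Measured by: resorufin fluorescence, excitation 544 nm, emission 590 nm / Evaluation: rise in resorufin formation, marking diaphorase activation or chemical reduction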
Diaph inh CS: counter-screen for diaphorase-based assays: diaphorase inhibitors and chemical oxidizers; inhibition, % at 20 µM; diaphorase resazurin-to-resorufin fluorescence, NADH, 16 min; bacterial (C. kluyveri) enzyme, not human; AID 1217; actives 0.69% (n = 190,000);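 active means primary screen inhibition at 20 µM above a set limit, cut at about 50% in these data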
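Benchmarks: positive control wells lacking NADH, neutral wells with DMSO only. System: bacterial diaphorase enzyme (C. kluyveri). Input: 0.14 U/mL diaphorase, enzyme working solution. Detection: resorufin fluorescence, excitation 544 nm, emission 590 nm. Times: 16-min room-temperature incubation before reading.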
PfG6PD inh: PfG6PD (Plasmodium falciparum) enzyme inhibition. PfGluPho enzyme, NADPH resazurin-diaphorase fluorescence. inhibition, % at 20 µM. actives 0.78% (n = 350,000). AID 504690;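 active means inhibition reaching at least a set limit at 20 µM in the primary screen, cut at about 59% in these data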
PfGluPho conf: confirmation of Plasmodium falciparum G6PD inhibitors; recombinant PfGluPho, NADPH-diaphorase-resazurin fluorescence; actives 34% (n = 2,400); inhibition, % at 20 µM; AID 504753; shares compounds with PfG6PD inh;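 active means inhibition of at least 50% at 20 µM in any single replicate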
Diaphorase 10uM: counter-screen for P. falciparum G6PD inhibitors: diaphorase inhibitors, oxidizers. actives 39% (n = 820). diaphorase-coupled resazurin reduction, fluorescence, NADPH 10 uM. AID 504862. inhibition, % at 20 µM. shares compounds with PfG6PD inh;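 active means average inhibition reaching 50% or more with the compound at 20 µM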;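 further: resorufin red fluorescence formed as diaphorase reduces resazurin using NADPH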
Diaphorase 30uM: diaphorase inhibition or oxidation at 30 uM NADPH | shares compounds with PfG6PD inh | Diaphorase/resazurin coupled assay, resorufin fluorescence | inhibition, % at 20 µM | actives 29% (n = 820) | AID 504863;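 active means inhibition averaging 50% or more, tested at 20 µM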
Large screens that a line does not name were inactive (follow-up assays come after a bar, where shown). Unless noted, no stated cut-off is given here; in the data, active means inhibition above about 50%; inactive means the rest.

CN(C)c1nc(=NCc2cccs2)ss1	PfG6PD inh 60.5 (no result: L major viab, Redox H2O2 prof, G6PDH counter, Diaphorase act, Diaph inh CS) | PfGluPho conf 49.3 | Diaphorase 10uM inactive | Diaphorase 30uM inactive
Cc1ccccc1C(=O)NCCN1CCOCC1	none
CCNC(=O)/C(C#N)=C/c1c(N2CCN(C)CC2)nc2c(C)cccn2c1=O	none (no result: L major viab, Redox H2O2 prof, G6PDH counter, Diaphorase act, Diaph inh CS)
COc1ccc2cc3cc(C(=O)NCC4COc5ccccc5O4)oc3nc2c1 (stereo not given)	none
Oc1cc2c(cc1O)C1c3ccc(O)c(O)c3OCC1(O)C2 (stereo not given)	Diaph inh CS 78.2, PfG6PD inh 113.1 | PfGluPho conf 105.9 | Diaphorase 10uM 74.1 | Diaphorase 30uM inactive
COc1ccc(CNC(=O)c2sc(=S)n(-c3ccc(OC)cc3)c2N)cc1	PfG6PD inh 63 | PfGluPho conf inactive
CN(Cc1nc2ccccc2c(=O)[nH]1)C(=O)c1cc(-c2ccc(Br)cc2)nc2ccccc12	none (no result: L major viab, Redox H2O2 prof, G6PDH counter, Diaphorase act, Diaph inh CS)
Clc1ccccc1-c1nnc2sc(-c3ccc4c(c3)OCO4)nn12	PfG6PD inh 62.6 | PfGluPho conf inactive
Cn1nc([N+](=O)[O-])c2c(-c3nc4ccccc4s3)c(N)n(C3CCCCC3)c2c1=O	PfG6PD inh 77 | PfGluPho conf inactive
CCCN(Cc1cc2ccc(C)cc2[nH]c1=O)C(=O)c1ccccn1	PfG6PD inh 96 | PfGluPho conf 69 | Diaphorase 10uM 50 | Diaphorase 30uM 50
O=C(N/C(=C/c1ccc([N+](=O)[O-])cc1)C(=O)N1CCCC1)c1ccccc1	none (no result: L major viab, Redox H2O2 prof, G6PDH counter, Diaphorase act, Diaph inh CS)
Cc1ccc(NC(=S)N(CCN(C)C)Cc2cccs2)c(C)c1	PfG6PD inh 60.9 | PfGluPho conf inactive
COc1ccc2nc3cc(Cl)ccc3c(Nc3ccc(O)c(CN4CCN(C)CC4)c3)c2c1	PfG6PD inh 109 (no result: L major viab, Redox H2O2 prof, G6PDH counter, Diaphorase act, Diaph inh CS) | PfGluPho conf 45 | Diaphorase 10uM inactive | Diaphorase 30uM inactive
O=C(CCN1CCOCC1)c1ccc(Br)cc1	none
CCOC(=O)C1(CCCc2ccccc2)CCN(C(=O)CCc2cnn(C)c2)CC1	none (no result: Diaphorase act, Diaph inh CS)
CC(=O)Nc1ccc(CN2CCCC(C(=O)c3cccc(C(F)(F)F)c3)C2)cc1 (stereo not given)	none
O=C(Nc1nc(=S)ss1)c1c(F)cccc1F	PfG6PD inh 62 | PfGluPho conf inactive
COc1cc(N)c2ncccc2c1OC	PfG6PD inh 70 (no result: L major viab, Redox H2O2 prof, G6PDH counter, Diaphorase act, Diaph inh CS) | PfGluPho conf 74 | Diaphorase 10uM inactive | Diaphorase 30uM inactive
O=C(Nc1cccc(C(=O)O)c1)/C(=C\c1ccccc1)NC(=O)c1ccco1	none (no result: L major viab, Redox H2O2 prof, G6PDH counter, Diaphorase act, Diaph inh CS)
O=C(OCCN1CCN(C2=NS(=O)(=O)c3ccccc32)CC1)c1ccccc1F	none (no result: L major viab, Redox H2O2 prof, G6PDH counter, Diaphorase act, Diaph inh CS)
O=S(=O)(c1cccc2nsnc12)N1CCNCC1	none (no result: L major viab, Redox H2O2 prof, G6PDH counter, Diaphorase act, Diaph inh CS)
Clc1ccccc1-c1nnc2sc(CCc3ccccc3)nn12	PfG6PD inh 60.0 | PfGluPho conf inactive
COc1ccccc1-c1oc2ccccc2c1-c1ccc2cc[nH]c2c1	PfG6PD inh 63 (no result: L major viab, Redox H2O2 prof, G6PDH counter, Diaphorase act, Diaph inh CS) | PfGluPho conf inactive
CCN(CC)c1ccc(C=Nc2ccc(N(C)C)cc2)c(O)c1	none
c1csc(-c2nn3c(C4COc5ccccc5O4)nnc3s2)c1 (stereo not given)	PfG6PD inh 59.2 | PfGluPho conf inactive
CCOC(=O)N1CCN(c2cc(N3CCOCC3)c(F)cc2[N+](=O)[O-])CC1	none
CC(CCc1ccccc1)NC(=O)COC(=O)c1ccc(NC(=O)CC#N)cc1 (stereo not given)	none (no result: L major viab, Redox H2O2 prof, G6PDH counter, Diaphorase act, Diaph inh CS)
O=C(O)CCCCCN1C(=O)/C(=C/c2cn(-c3ccccc3)nc2-c2cccs2)SC1=S	none (no result: L major viab, Redox H2O2 prof, G6PDH counter, Diaphorase act, Diaph inh CS)
CCOC(=O)c1cnn(-c2nc(OCC)cc(OCC)n2)c1C	none
O=C(Nc1ccc(N2CCOCC2)c(Cl)c1)c1ccc2c(c1)OCCO2	PfG6PD inh 82.7 (no result: Diaphorase act, Diaph inh CS) | PfGluPho conf inactive
CN1/C(=N\O)c2cccc3cccc1c23	PfG6PD inh 76 | PfGluPho conf inactive
CC(C)c1ccc2[nH]c(O)c(N=NC(=S)NCCc3ccccc3)c2c1	none
CCN(CC)c1ccc(NC(=O)c2ccc(=O)[nH]c2)cc1S(=O)(=O)Nc1ccccc1OC	PfG6PD inh 61.8 | PfGluPho conf inactive
CCN(CC)c1ccc2c(C)c(Cl)c(=O)oc2c1	none
COc1ccc(N=Cc2sc(O)c3ccccc23)cc1	PfG6PD inh 69 | PfGluPho conf inactive
Cc1ccc(S(=O)(=O)N(C)/C(=N/S(=O)(=O)c2ccccc2)c2ccccc2)cc1	PfG6PD inh 82.3 | PfGluPho conf inactive
O=C(Nc1ccc(N2CCOCC2)c(Cl)c1)c1ccc(Cl)cc1	PfG6PD inh 99.9 | PfGluPho conf 60.7 | Diaphorase 10uM 50.6 | Diaphorase 30uM inactive
